ChEMBL document CHEMBL1132241, “Novel multidrug resistance reversal agents” (J Med Chem, 1999)

What was measured:
[1] = Partition coefficient (logP); format: physicochemical; conditions: octanol/water
S1B1-20 = experiment: In vitro concentration required to inhibit tumor activity on subclone of human colon carcinoma cells (S1-B1-20) resistant to bisantrene; format: functional, cell-based
Summary of the method: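 S1-B1-20 cells (S1 clone of LS 174 T, selected in bisantrene over 12–16 weeks) plated at 20 000 cells/well with or without 20 μM bisantrene, plus test agent 0.1–80 μM from DMSO stock (final DMSO ≤0.1%). 3 days, 37 °C, 7% CO2. Survival by sulforhodamine B at 540 nm. IC50 from best-fit curve of difference score (survival alone minus survival with bisantrene) at 50; 2–4 sets of measurements.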

[2] = In vitro concentration at which 50% of human colon carcinoma cells (S1-B1-20) resistant to bisantrene have survived; format: ADME, cell-based, S1B1-20; conditions: S1-B1-20 human colon carcinoma cells resistant to bisantrene, read-out: LD50 (the source's name)
Summary of the method: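 S1-B1-20 cells (LS 174 T-derived S1 clone selected in bisantrene over 12–16 weeks), trypsinized, 20 000 cells/well. Test agent alone in DMSO (≤0.1% final), 0.1–80 µM, 3 days at 37 °C, 7% CO2. Survival by sulforhodamine B read at 540 nm versus untreated cells. Two to four measurement sets were made, and the value is the concentration giving 50% survival from a best-fit curve.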

Mus musculus [3] = experiment: Relative tumor growth inhibition against human epidermoid carcinoma KB/8.5 implanted subcutaneously only in mice at 8 mg/kg (DOX); format: functional; conditions: route subcutaneous
Summary of the method: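 KB/8.5 cells grown in RPMI 1640 with 5% fetal calf serum plus colchicine (10 ng/mL), which was removed for two passages. 8 × 10^6 cells were then implanted sc in athymic nude mice. At 100-300 mg tumor mass, mice were grouped 5-10/group. Doxorubicin was given as a single iv dose (8 mg/kg). Tumor mass was measured on day 14, and relative growth was compared with saline control.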

Mus musculus [4] = experiment: Percent tumor growth inhibition against human epidermoid carcinoma KB/8.5 implanted subcutaneously in mice at 200 mg/kg of compound along with 8 mg/kg (DOX ) was determined; format: functional
Summary of the method: (§1)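 Athymic nude mice bearing sc KB/8.5 tumors (8×10^6 cells, colchicine withdrawn for two passages), grouped at 100–300 mg tumor mass, 5–10 mice/group. Doxorubicin 8 mg/kg given once iv; reversal agent or placebo given sc 2 h before and 2 h after. Tumor mass on day 14 used for relative tumor growth versus doxorubicin alone; Student t-test on log RTG.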

Mus musculus [5] = experiment: Percent tumor growth inhibition against human epidermoid carcinoma KB/8.5 implanted subcutaneously in mice at 100 mg/kg of compound along with 8 mg/kg (DOX ) was determined; format: functional; summary of the method: as §1

SMILES	logP ([1]; read-out: logP)	IC50 (S1B1-20; Homo sapiens, S1B1-20) [nM]	CC50 [2] [µM]	Relative tumor growth (Mus musculus [3])	TGI (Mus musculus [4]) [%]	TGI (Mus musculus [5]) [%]	IC50 (S1B1-20; s1b1-20) [nM]	Relative tumor growth (Mus musculus [3]; 8 mg/kg)	logP [1]
COc1ccc(C(C#N)(CCCCCN2Cc3cc(OC)c(OCCn4ccnc4)cc3C2)Sc2ccc(C)cc2)cc1OC (centres undefined)	5.23	500	8.37						
COc1ccc(C(C#N)(CCCCN2CCc3cc(OC)c(OC)cc3C2)Sc2ccc(C)cc2)cc1OC (centres undefined)	5.65	620	41.8						
COc1ccc2c(c1)CCN(CCCCCC(Sc1ccc(C)cc1)c1ccc(OC)c(OC)c1)C2 (centres undefined)	7.88	3090	22.2						
COc1ccc(C(C#N)(CC#CCCN2CCc3cc(OC)c(OC)cc3C2)Sc2ccc(C)cc2)cc1OC (centres undefined)	5.52	970	36						
COc1ccc(C(C#N)(CCCCCN2CCc3cc(OC)c(OCCN(C)C)cc3C2)Sc2ccc(C)cc2)cc1OC (centres undefined)	6.1		6.68						
COc1ccc(CC2c3cc(OC)c(OC)cc3CCN2CCCCCC(C#N)(Sc2ccc(C)cc2)c2ccc(OC)c(OC)c2)cc1OC (centres undefined)	7.57	1060	78.2	64	58				
CCCCCSC(CCCCCN1CCc2cc(OC)c(OC)cc2C1)c1ccc(OC)c(OC)c1 (centres undefined)	5.66	500	16.3						
COc1cc2c(cc1O)CN(CCCCCC(C#N)(SC1CCCCC1)c1ccc(OC)c(OC)c1)CC2 (centres undefined)	6								
COc1ccc(C(C#N)(CCCCCN2CCc3cc(OC)c(OCCn4ccnc4)cc3C2)Sc2ccc(C)cc2)cc1OC (stereo in doubt; 48)	5.86	530	11.6						
COc1cc2c(cc1OC)CN(CCCCCCC(Sc1ccc(C)cc1)c1ccc(OC)c(OCCn3ccnc3)c1)CC2 (stereo in doubt; 37b)	7.63		5.52			67	690	72	
COc1ccc(C(C#N)(CCCCCN2CCc3cc(OC)c(OC)cc3C2)SC2CCCCC2)cc1OC (centres undefined)	6.28	460	14	67		69			
COc1ccc(C(C#N)(CCCCCN2CCc3cc(OC)c(OCc4ccccc4)cc3C2)Sc2ccc(C)cc2)cc1OC (centres undefined)	7.95	850	40	100	71				
COc1ccc(C(C#N)(CCCCCN2Cc3cc(OC)c(OC)cc3C2)SC2CCCCC2)cc1OC (stereo in doubt; 46)	5.65	260	11.8						
COc1cc2c(cc1OC)CN(CCCCCCC(Sc1ccc(C)cc1)c1ccc(OC)c(O[Si](C)(C)C(C)(C)C)c1)CC2 (centres undefined)		10700	49.1						11.68
COc1ccc(C(CCCCCCN2CCc3cc(OC)c(OC)cc3C2)Sc2ccc(C)cc2)cc1OC (centres undefined)	7.95	900	13.2	45		64			
COc1ccc(C(C#N)(CCCCCN2CCc3cc(OC)c(OC)cc3C2)Sc2ccccn2)cc1OC (centres undefined)	4.72	2120	50.8						
COc1ccc(C(CCCCCCN2CCc3cc(OC)c(OC)c(OC)c3C2)Sc2ccc(C)cc2)cc1OC (centres undefined)	7.38	700	14	64		54			
COc1ccc(C(C#N)(CCCCCN2CCc3cc(OC)c(OCCn4ccnc4)cc3C2)SC2CCCCC2)cc1OC (centres undefined)	5.96	960	8.39						
COc1cc2c(cc1OC)CN(CCCCCCC(Sc1ccc(C)cc1)c1ccc(F)cc1)CC2 (centres undefined)	8.63	2700	27						
COc1ccc(C(CCCCCCN2Cc3cc(OC)c(OC)cc3C2)Sc2ccc(C)cc2)cc1OC (centres undefined)	7.32	1840	22.1	75		60			
COc1cc2c(cc1OC)CN(CCCCCCC(Sc1ccc(C)cc1)c1ccc(OC)c(OCCCl)c1)CC2 (centres undefined)	8.54	960	10.3						
